Measured values reported in ChEMBL document CHEMBL1153035, “Desmethoxymajusculamide C, a cyanobacterial depsipeptide with potent cytotoxicity in both cyclic and ring-opened forms” (J Nat Prod, 2009).
Calls of active or inactive are those of the source. No cut-off for these calls is given here. Starred links: 1 amine or outer side, 2 acyl side, 3 side chain; linkers in the order of their positions; H or OH if unused. Non-standard residues stand in square brackets, D forms with d. Residues, ends and D or L forms follow the SMILES beside them. *: point of attachment. X1 = CC[C@H](C)[C@H](OC(=O)[C@@H](C)[C@@H](CC)N[*:1])C(=O)[*:2]; Pentanoyl(2S-OH,3S-Me) = CC[C@H](C)[C@H](O)C(=O)*; X2 = C[C@H](N[*:1])C(=O)C(C)(C)C(=O)[*:2]; NMeF = CN[C@@H](Cc1ccccc1)C(=O)O; NMeI = CC[C@H](C)[C@H](NC)C(=O)O; X3 = CC[C@@H](N*)[C@H](C)C(=O)O; NMeV = CN[C@H](C(=O)O)C(C)C

Legend:
HCT-116 [1] = experiment: Cytotoxicity against human HCT116 cells assessed as clonogenic concentration required for 10% surviving fraction after 2 hrs; assay type: functional
Procedure, shortened: (§1)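 HCT-116 cells seeded at 200 or 20,000 per 60 mm dish in RPMI + 10% FBS. Drug added at a final top concentration of 10 µg/mL (10.5 µM) with 10-fold dilutions, for 2 h or 24 h then replaced by drug-free medium, or left continuously (168 h). After 7 days, colonies stained with methylene blue; colonies of ≥50 cells counted and normalized to untreated control.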

HCT-116 [2] = experiment: Antitumor activity against human HCT116 cells xenografted in SCID mouse assessed as tumor growth rate at 0.31 mg/kg, iv dosed daily for 5 days relative to control; assay type: functional, organism-based; parameters: dose 0.31 mg/kg
Procedure, shortened: (§2)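 HCT-116 tumor cells from tissue, 10^6 implanted subcutaneously into pooled SCID mice (>17 g, weights within 5 g), 5 per group. Starting 1 day after inoculation, bolus tail-vein iv daily for 5 days. Vehicle: DMSO stock diluted 1:1 with Cremophor-propylene glycol (40:60), then ≥10-fold with saline. Minimum %T/C reported; sacrifice at day 30.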

HCT-116 [3] = experiment: Antitumor activity against human HCT116 cells xenografted in SCID mouse at 0.62 mg/kg, iv daily for 5 days relative to control; assay type: functional, organism-based; parameters: dose 0.62 mg/kg; procedure, shortened: as §2
NCI-H460 = experiment: Cytotoxicity against human H460 cells after 24 hrs; assay type: functional, cell-based; conditions: NCI-H460, 24 h
MDA-MB-435 [4] = experiment: Cytotoxicity against human MDA-MB-435 cells after 24 hrs; assay type: functional, cell-based; conditions: MDA-MB-435, 24 h
[5] = Cytotoxicity against mouse Neuro2a cells after 24 hrs; assay type: functional, cell-based; conditions: N2a
[6] = Toxicity in human HCT116 cells xenografted in SCID mouse assessed as maximum tolerated dose; assay type: organism-based, HCT-116; conditions: in vivo, read-out: Activity
HCT-116 [7] = experiment: Cytotoxicity against human HCT116 cells assessed as clonogenic concentration required for 10% surviving fraction after 24 hrs; assay type: functional; procedure, shortened: as §1
HCT-116 [8] = experiment: Cytotoxicity against human HCT116 cells assessed as clonogenic concentration required for 10% surviving fraction after 7 days; assay type: functional; procedure, shortened: as §1
HCT-116 [9] = experiment: Selectivity ratio, IC50 for human H460 cells to IC50 for human HCT116 cells; assay type: functional
MDA-MB-435 [10] = experiment: Selectivity ratio, IC50 for human MDA-MB-435 cells to IC50 for human HCT116 cells; assay type: functional
[11] = Selectivity ratio, IC50 for […] cells to IC50 for human HCT116 cells; assay type: functional
A10 = experiment: Effect on actin cytoskeleton in rat A10 cells assessed as loss of F-actin filament at 52 nM by TRITC-phalloidin staining; assay type: functional, cell-based
Procedure, shortened: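 A-10 cells on glass coverslips in BME + 10% fetal calf serum, exposed 24 h, then fixed with 3% paraformaldehyde, permeabilized with 0.2% Triton X-100, and reduced with NaBH4. Stained 45 min with 100 nM TRITC-phalloidin plus DAPI. F-actin examined by fluorescence microscopy against vehicle-treated control.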

HCT-116 [12] = experiment: Cytotoxicity against human HCT116 cells after 120 hrs; conditions: HCT-116, 120 h

SMILES	Activity (HCT-116 [1])	Activity (HCT-116 [2])	Activity (HCT-116 [3])	IC50 (NCI-H460)	IC50 (MDA-MB-435 [4])	IC50 [5]	MTD [6]	Activity (HCT-116 [7])	Activity (HCT-116 [8])	Ratio IC50 (HCT-116 [9])	Ratio IC50 (MDA-MB-435 [10])	Ratio IC50 [11]	Activity (A10)	IC50 (HCT-116 [12])
CC[C@H](C)[C@@H]1OC(=O)[C@@H](C)[C@@H](CC)NC(=O)[C@H](C)NC(=O)C(C)(C)C(=O)[C@H](C)NC(=O)[C@H](Cc2ccccc2)N(C)C(=O)[C@H](C(C)C)N(C)C(=O)CNC(=O)[C@H]([C@@H](C)CC)N(C)C(=O)CNC1=O [DESMETHOXYMAJUSCULAMIDE C] (cyclo(A[X1]G[NMeI]G[NMeV][NMeF][X2]))	>10.5 µM	Active	Active	63 nM	220 nM	> 1000 nM	2.5 mg/kg	>10.5 µM	2.1 nM	5	11	10	Active	20 nM
CC[C@H](C)[C@H](O)C(=O)NCC(=O)N(C)[C@H](C(=O)NCC(=O)N(C)[C@H](C(=O)N(C)[C@@H](Cc1ccccc1)C(=O)N[C@@H](C)C(=O)C(C)(C)C(=O)N[C@@H](C)C(=O)N[C@H](CC)[C@H](C)C(=O)O)C(C)C)[C@@H](C)CC ({Pentanoyl(2S-OH,3S-Me)}-G[NMeI]G[NMeV][NMeF][X2]A-X3)				94 nM	230 nM	> 1000 nM				5	14	10	Active	16 nM
